# Test results taken from ChEMBL document CHEMBL4229344 (Eur J Med Chem, 2018).
# Key:
# [1] = system: Tyrosine-protein kinase ABL1 (Homo sapiens), P00519 [H396P]; assay: Binding affinity to human non-phosphorylated ABL1 H396P mutant (S229 to K512 residues) expressed in mammalian expression system assessed as residual binding level at 1 uM by Kinomescan method relative to control
# Method in brief: (§1)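 Kinome-wide single-concentration binding screen (KINOMEscan) at 1 μM against a panel of 468 purified kinases and mutants. Read-out is relative binding of each kinase compared with control. Selectivity across the panel was summarised as an S(10) score.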
# [2] = system: Tyrosine-protein kinase ABL1 (Homo sapiens), P00519 [Q252H]; assay: Binding affinity to human non-phosphorylated ABL1 Q252H mutant (S229 to K512 residues) expressed in mammalian expression system assessed as residual binding level at 1 uM by Kinomescan method relative to control; method in brief: as §1
# [3] = target: RAC-beta serine/threonine-protein kinase (Homo sapiens) (UniProt P31751); assay: Binding affinity to wild-type human partial length AKT2 expressed in bacterial expression system assessed as residual binding level at 1 uM by Kinomescan method relative to control
# Chain of RAC-beta serine/threonine-protein kinase (Homo sapiens) (P31751 whole entry): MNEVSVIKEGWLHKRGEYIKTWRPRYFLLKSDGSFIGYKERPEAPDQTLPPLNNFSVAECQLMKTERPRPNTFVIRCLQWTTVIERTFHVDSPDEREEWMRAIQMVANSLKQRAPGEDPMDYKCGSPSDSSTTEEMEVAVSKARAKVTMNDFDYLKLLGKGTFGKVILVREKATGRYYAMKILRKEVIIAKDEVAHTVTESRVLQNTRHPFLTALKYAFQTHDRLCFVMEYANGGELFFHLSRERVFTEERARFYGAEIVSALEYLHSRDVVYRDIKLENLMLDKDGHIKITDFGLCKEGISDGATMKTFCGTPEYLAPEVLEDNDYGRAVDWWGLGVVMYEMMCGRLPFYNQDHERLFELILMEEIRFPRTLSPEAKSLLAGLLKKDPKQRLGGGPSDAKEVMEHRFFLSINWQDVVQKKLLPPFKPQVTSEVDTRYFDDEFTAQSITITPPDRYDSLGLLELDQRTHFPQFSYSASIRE
# Method in brief: (§2)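 Single-concentration KINOMEscan (DiscoverX) binding screen at 1 μM against a panel of 468 purified kinases and mutants. The read-out is binding relative to control.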
# [4] = target: Aurora kinase B (Homo sapiens) (UniProt Q96GD4); assay: Binding affinity to wild-type human partial length AURKB (D25 to A303 residues) expressed in mammalian expression system assessed as residual binding level at 1 uM by Kinomescan method relative to control; method in brief: as §2
# [5] = target: Macrophage colony-stimulating factor 1 receptor (Homo sapiens) (UniProt P07333); assay: Binding affinity to wild-type human partial length CSF1R (I564 to S939 residues) expressed in bacterial expression system assessed as residual binding level at 1 uM by Kinomescan method relative to control
# [6] = target: Dual specificity tyrosine-phosphorylation-regulated kinase 2 (Homo sapiens) (UniProt Q92630); assay: Binding affinity to wild-type human full length DYRK2 (M1 to S528 residues) expressed in mammalian expression system assessed as residual binding level at 1 uM by Kinomescan method relative to control
# Method in brief: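 Single-concentration (1 μM) competition-binding screen run by KINOMEscan against a panel of 468 purified kinases and mutants. The read-out is the relative binding activity of the test compound to each kinase.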
# [7] = target: Mitogen-activated protein kinase kinase kinase 2 (Homo sapiens) (UniProt Q9Y2U5); assay: Binding affinity to wild-type human partial length MAP3K2 (S315 to H619 residues) expressed in mammalian expression system assessed as residual binding level at 1 uM by Kinomescan method relative to control
# [8] = target: Mitogen-activated protein kinase kinase kinase 3 (Homo sapiens) (UniProt Q99759); assay: Binding affinity to wild-type human partial length MAP3K3 (E320 to Y626 residues) expressed in mammalian expression system assessed as residual binding level at 1 uM by Kinomescan method relative to control
# [9] = target: Mitogen-activated protein kinase kinase kinase kinase 4 (Homo sapiens) (UniProt O95819); assay: Binding affinity to wild-type human partial length MAP4K4 (M1 to R310 residues) expressed in bacterial expression system assessed as residual binding level at 1 uM by Kinomescan method relative to control
# Chain of Mitogen-activated protein kinase kinase kinase kinase 4 (Homo sapiens) (O95819 2-1239 limits assumed): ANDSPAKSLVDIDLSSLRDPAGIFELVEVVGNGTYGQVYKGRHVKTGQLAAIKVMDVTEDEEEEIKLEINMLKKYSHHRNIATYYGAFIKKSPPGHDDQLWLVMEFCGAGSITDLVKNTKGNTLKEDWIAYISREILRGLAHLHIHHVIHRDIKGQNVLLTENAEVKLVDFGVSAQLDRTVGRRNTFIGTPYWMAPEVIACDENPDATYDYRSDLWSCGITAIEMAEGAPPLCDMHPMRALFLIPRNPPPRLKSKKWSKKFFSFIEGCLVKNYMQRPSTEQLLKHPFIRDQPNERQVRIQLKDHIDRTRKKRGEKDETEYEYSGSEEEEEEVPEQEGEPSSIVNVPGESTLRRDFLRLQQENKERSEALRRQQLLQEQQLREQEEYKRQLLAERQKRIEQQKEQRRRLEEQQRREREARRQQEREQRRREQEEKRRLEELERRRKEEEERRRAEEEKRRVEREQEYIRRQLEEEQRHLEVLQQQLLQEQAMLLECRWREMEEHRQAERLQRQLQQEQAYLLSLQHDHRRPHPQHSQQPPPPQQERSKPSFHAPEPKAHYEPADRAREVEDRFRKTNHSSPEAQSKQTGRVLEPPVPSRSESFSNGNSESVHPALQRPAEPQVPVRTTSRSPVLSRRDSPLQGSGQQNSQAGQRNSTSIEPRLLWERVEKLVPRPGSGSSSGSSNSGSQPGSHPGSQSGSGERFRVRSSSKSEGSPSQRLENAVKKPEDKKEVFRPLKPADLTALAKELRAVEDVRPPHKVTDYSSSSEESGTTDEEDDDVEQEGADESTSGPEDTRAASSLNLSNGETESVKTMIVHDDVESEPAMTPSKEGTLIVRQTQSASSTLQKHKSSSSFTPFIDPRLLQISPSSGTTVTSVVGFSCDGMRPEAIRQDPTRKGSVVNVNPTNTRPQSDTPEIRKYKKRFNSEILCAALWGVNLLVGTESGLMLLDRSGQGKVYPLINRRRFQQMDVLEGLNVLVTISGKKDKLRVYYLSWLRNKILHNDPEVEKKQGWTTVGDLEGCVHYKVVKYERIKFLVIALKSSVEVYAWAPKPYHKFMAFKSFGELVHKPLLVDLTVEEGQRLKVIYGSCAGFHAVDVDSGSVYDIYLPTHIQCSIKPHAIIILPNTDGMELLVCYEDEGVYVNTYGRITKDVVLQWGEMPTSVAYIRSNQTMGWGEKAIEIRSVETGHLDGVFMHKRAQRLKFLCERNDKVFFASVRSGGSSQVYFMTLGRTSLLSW
# Method in brief: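 Kinome-wide competition binding screen against a panel of 468 purified kinases/mutants, with the test compound at a single concentration of 1 μM. Read-out is the relative binding activity of each kinase in the presence of compound.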
# [10] = target: Dual specificity mitogen-activated protein kinase kinase 2 (Homo sapiens) (UniProt P36507); assay: Binding affinity to wild-type human full length MEK2 (M1 to V400 residues) expressed in mammalian expression system assessed as residual binding level at 1 uM by Kinomescan method relative to control; method in brief: as §2
# Chain of Dual specificity mitogen-activated protein kinase kinase 2 (Homo sapiens) (P36507 whole entry, the tested form may be a part): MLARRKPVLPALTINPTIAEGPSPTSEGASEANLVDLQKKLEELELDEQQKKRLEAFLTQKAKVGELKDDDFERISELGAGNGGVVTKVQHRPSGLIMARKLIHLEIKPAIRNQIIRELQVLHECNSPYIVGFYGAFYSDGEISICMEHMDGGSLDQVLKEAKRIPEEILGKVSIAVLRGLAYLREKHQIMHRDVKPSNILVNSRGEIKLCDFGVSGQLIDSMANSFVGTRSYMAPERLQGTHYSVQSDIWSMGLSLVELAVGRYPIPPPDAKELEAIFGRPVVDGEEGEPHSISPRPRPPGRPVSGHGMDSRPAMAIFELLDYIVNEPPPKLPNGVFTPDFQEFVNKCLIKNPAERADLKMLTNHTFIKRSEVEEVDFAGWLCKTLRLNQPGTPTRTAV
# [11] = target: Serine/threonine-protein kinase 24 (Homo sapiens) (UniProt Q9Y6E0); assay: Binding affinity to wild-type human partial length MST3 (A30 to S311 residues) expressed in bacterial expression system assessed as residual binding level at 1 uM by Kinomescan method relative to control
# [12] = target: Serine/threonine-protein kinase Nek10 (Homo sapiens) (UniProt Q6ZWH5); assay: Binding affinity to wild-type human partial length NEK10 (L488 to R809 residues) expressed in mammalian expression system assessed as residual binding level at 1 uM by Kinomescan method relative to control
# [13] = target: Mitogen-activated protein kinase kinase kinase 14 (Homo sapiens) (UniProt Q99558); assay: Binding affinity to wild-type human partial length NIK (L318 to P947 residues) expressed in mammalian expression system assessed as residual binding level at 1 uM by Kinomescan method relative to control
# Chain of Mitogen-activated protein kinase kinase kinase 14 (Homo sapiens) (Q99558 whole entry, looked up, the tested form may be a part): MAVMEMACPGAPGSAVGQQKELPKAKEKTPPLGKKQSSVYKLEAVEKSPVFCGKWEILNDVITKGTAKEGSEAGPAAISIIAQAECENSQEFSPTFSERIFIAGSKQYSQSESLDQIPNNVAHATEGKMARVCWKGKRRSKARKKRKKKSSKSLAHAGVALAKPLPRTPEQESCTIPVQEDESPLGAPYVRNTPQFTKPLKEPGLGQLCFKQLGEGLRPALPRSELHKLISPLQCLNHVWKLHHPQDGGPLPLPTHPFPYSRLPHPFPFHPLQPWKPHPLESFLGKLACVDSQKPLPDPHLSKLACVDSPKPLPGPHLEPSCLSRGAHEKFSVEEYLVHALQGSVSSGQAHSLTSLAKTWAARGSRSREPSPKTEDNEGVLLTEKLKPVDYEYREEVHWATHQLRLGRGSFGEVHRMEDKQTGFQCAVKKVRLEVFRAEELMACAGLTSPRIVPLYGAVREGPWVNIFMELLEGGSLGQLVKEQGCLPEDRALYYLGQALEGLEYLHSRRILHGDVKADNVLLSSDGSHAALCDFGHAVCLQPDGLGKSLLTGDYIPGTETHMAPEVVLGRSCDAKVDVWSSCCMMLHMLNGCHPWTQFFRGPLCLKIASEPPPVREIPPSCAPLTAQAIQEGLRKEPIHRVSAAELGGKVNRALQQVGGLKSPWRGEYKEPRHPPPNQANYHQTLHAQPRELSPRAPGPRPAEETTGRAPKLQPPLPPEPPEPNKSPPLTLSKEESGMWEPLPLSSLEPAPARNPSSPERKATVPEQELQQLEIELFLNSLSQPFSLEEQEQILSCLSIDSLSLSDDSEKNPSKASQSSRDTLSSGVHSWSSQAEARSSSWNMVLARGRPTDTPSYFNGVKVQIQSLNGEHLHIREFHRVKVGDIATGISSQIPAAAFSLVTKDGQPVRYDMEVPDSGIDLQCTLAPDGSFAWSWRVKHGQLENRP
# Method in brief: (§3)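 KINOMEscan competition binding against a panel of 468 purified kinases/mutants, compound tested at 1 μM; readout is relative binding activity versus control.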
# [14] = target: Serine/threonine-protein kinase PAK 6 (Homo sapiens) (UniProt Q9NQU5); assay: Binding affinity to wild-type human partial length PAK6 (N298 to C681 residues) expressed in bacterial expression system assessed as residual binding level at 1 uM by Kinomescan method relative to control
# [15] = target: Serine/threonine-protein kinase N1 (Homo sapiens) (UniProt Q16512); assay: Binding affinity to wild-type human partial length PKN1 (E598 to C948 residues) expressed in bacterial expression system assessed as residual binding level at 1 uM by Kinomescan method relative to control
# Chain of Serine/threonine-protein kinase N1 (Homo sapiens) (Q16512 2-942 limits assumed): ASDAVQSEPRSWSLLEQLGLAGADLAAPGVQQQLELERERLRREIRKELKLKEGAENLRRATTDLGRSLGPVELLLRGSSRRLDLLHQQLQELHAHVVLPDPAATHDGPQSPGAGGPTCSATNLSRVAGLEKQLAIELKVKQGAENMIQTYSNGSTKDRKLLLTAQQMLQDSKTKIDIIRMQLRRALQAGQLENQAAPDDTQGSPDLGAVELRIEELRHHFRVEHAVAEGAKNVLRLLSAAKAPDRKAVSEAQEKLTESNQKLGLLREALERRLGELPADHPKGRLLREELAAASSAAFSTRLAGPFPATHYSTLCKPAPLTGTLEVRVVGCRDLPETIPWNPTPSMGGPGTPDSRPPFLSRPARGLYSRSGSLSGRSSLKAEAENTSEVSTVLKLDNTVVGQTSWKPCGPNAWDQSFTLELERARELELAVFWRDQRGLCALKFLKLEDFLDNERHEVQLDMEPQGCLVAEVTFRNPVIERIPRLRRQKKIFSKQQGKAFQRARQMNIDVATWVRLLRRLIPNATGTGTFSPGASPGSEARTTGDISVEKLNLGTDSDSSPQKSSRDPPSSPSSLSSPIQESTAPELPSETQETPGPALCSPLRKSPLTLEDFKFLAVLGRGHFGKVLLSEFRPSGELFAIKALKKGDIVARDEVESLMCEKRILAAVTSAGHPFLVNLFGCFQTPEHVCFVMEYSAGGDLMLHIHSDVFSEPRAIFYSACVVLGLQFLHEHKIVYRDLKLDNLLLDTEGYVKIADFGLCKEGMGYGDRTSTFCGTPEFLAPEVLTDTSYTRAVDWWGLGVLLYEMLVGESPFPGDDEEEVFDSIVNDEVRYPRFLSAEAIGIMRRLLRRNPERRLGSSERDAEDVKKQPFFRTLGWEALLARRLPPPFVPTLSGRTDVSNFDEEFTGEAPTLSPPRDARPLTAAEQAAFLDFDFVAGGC
# [16] = target: Protein kinase C delta type (Homo sapiens) (UniProt Q05655); assay: Binding affinity to wild-type human partial length PRKCD (Q328 to D676 residues) expressed in bacterial expression system assessed as residual binding level at 1 uM by Kinomescan method relative to control; method in brief: as §3
# [17] = target: Protein kinase C iota type (Homo sapiens) (UniProt P41743); assay: Binding affinity to wild-type human partial length PRKCI (H215 to V587 residues) expressed in mammalian expression system assessed as residual binding level at 1 uM by Kinomescan method relative to control
# [18] = target: Ribosomal protein S6 kinase alpha-1 (Homo sapiens) (UniProt Q15418); assay: Binding affinity to wild-type human partial length N-terminal RSK1 Kinase domain 1 (M1 to E388 residues) expressed in bacterial expression system assessed as residual binding level at 1 uM by Kinomescan method relative to control
# [19] = target: Serine/threonine-protein kinase Sgk2 (Homo sapiens) (UniProt Q9HBY8); assay: Binding affinity to wild-type human partial length SGK2 (L54 to C427 residues) expressed in mammalian expression system assessed as residual binding level at 1 uM by Kinomescan method relative to control
# Chain of Serine/threonine-protein kinase Sgk2 (Homo sapiens) (Q9HBY8 whole entry, the tested form may be a part): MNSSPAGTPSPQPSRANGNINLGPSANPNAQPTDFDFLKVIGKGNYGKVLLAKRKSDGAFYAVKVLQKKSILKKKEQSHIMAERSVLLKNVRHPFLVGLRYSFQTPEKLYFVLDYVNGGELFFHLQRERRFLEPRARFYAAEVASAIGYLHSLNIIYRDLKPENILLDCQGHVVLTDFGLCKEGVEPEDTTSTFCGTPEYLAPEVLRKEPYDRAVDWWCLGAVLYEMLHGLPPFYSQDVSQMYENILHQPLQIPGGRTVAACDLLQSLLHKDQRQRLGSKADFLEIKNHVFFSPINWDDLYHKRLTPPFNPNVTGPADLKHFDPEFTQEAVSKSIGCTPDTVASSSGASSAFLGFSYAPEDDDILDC
# [20] = target: Serine/threonine-protein kinase 32A (Homo sapiens) (UniProt Q8WU08); assay: Binding affinity to wild-type human full length YANK1 (M1 to L396 residues) expressed in mammalian expression system assessed as residual binding level at 1 uM by Kinomescan method relative to control; method in brief: as §2
# Chain of Serine/threonine-protein kinase 32A (Homo sapiens) (Q8WU08 whole entry, the tested form may be a part): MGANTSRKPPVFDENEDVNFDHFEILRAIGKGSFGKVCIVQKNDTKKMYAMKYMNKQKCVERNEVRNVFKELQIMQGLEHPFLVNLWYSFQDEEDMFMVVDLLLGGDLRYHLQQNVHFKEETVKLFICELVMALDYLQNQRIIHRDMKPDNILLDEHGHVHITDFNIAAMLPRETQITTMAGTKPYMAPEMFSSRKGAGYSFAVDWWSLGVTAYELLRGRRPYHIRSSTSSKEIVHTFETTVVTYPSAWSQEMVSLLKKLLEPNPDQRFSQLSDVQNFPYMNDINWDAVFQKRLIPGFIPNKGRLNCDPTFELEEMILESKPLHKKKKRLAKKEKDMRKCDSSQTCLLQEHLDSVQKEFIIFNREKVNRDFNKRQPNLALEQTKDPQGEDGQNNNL
# [21] = target: Platelet-derived growth factor receptor alpha (Homo sapiens, UniProt P16234); assay: Inhibition of PDGFRalpha in human EOL-1 cells assessed as decrease in STAT5 phosphorylation at Y694 residue after 2 hrs in presence of PDGF-AA by Western blot analysis; format: cell-based
smiles,measurement,setting,value
Cc1ccc(NC(=O)c2ccc(CN(CCN(C)C)C(=O)c3cccnc3)cc2)cc1Nc1nccc(-c2cccnc2)n1,Activity,[1],69%
same,Activity,[2],23%
same,Activity,[3],100%
same,Activity,[4],93%
same,Activity,[5],10%
same,Activity,[6],100%
same,Activity,[7],100%
same,Activity,[8],86%
same,Activity,[9],87%
same,Activity,[10],86%
same,Activity,[11],100%
same,Activity,[12],100%
same,Activity,[13],82%
same,Activity,[14],90%
same,Activity,[15],100%
same,Activity,[16],87%
same,Activity,[17],100%
same,Activity,[18],99%
same,Activity,[19],100%
same,Activity,[20],100%
same,inhibition,[21],Dose-dependent effect
